# Data taken from ChEMBL document CHEMBL5303300, “EUbOPEN Chemogenomics Library - Multiplex” (2023).
# “And” between values parts separate entries of the source, which are not always exact repeats. Identical values can stand only once.
# What was measured:
# Assay type in all cases: toxicity, cell-based
# Fibroblast = assay: Multiplex assay against human fibroblast; details: number of replicates 2
# Summary of the method: (§1)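 With compound added, live cells were imaged on a CQ1 microscope at 37°C and 5% CO2; staining with Hoechst33342, BioTracker Green Microtubule Cytoskeleton Dye, MitoTracker Red and Annexin V Alexa Fluor 680 had been done at seeding. The CellPathfinder machine-learning gating scheme split cells into Hoechst high-intensity objects or normal cells, normal cells into healthy, pyknosed or fragmented nuclei, and pyknosed cells into mitotic or apoptotic. The tubulin, mitochondrial-mass and membrane-permeability phenotypes are per cents of healthy-nucleus cells.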
# HEK-293T = assay: Multiplex assay against HEK293T; details: human, number of replicates 2; summary of the method: as §1
# U2OS = assay: Multiplex assay against U2OS; details: human, number of replicates 2; summary of the method: as §1
# [1] = 12 h, 1 µM, compound concentration 1 uM
# [2] = 12 h, 10 µM, compound concentration 10 uM
# [3] = 24 h, 1 µM, compound concentration 1 uM
# [4] = 24 h, 10 µM, compound concentration 10 uM
# [5] = 48 h, 1 µM, compound concentration 1 uM
# [6] = 48 h, 10 µM, compound concentration 10 uM
structure (smiles),measurement,setting,value
CN1CCN(C(=O)Cc2ccc(N/C(=C3\C(=O)Nc4cc(Cl)ccc43)c3ccccc3)cc2)CC1,Population Apoptotic (%),Fibroblast; [1],43% and 30%
same,Population Fragmented Nuclei (%),Fibroblast; [1],9% and 8%
same,Population Healthy Nuclei (%),Fibroblast; [1],69%
same,Population Hoechst High Intensity Objects (%),Fibroblast; [1],0%
same,Population Membrane Permeable-Phenotype (%),Fibroblast; [1],5% and 7%
same,Population Mitochondria Different-Phenotype (%),Fibroblast; [1],0% and 1%
same,Population Mitotic Cells (%),Fibroblast; [1],56% and 69%
same,Population Normal (%),Fibroblast; [1],100%
same,Population Pyknosed Nuclei (%),Fibroblast; [1],20% and 21%
same,Population Tubulin-Different-Phenotype (%),Fibroblast; [1],8% and 15%
same,Total Cell Count,Fibroblast; [1],178 and 179
same,Population Apoptotic (%),Fibroblast; [2],51% and 36%
same,Population Fragmented Nuclei (%),Fibroblast; [2],12% and 11%
same,Population Healthy Nuclei (%),Fibroblast; [2],74% and 67%
same,Population Hoechst High Intensity Objects (%),Fibroblast; [2],0%
same,Population Membrane Permeable-Phenotype (%),Fibroblast; [2],7% and 5%
same,Population Mitochondria Different-Phenotype (%),Fibroblast; [2],2%
same,Population Mitotic Cells (%),Fibroblast; [2],48% and 63%
same,Population Normal (%),Fibroblast; [2],100%
same,Population Pyknosed Nuclei (%),Fibroblast; [2],12% and 21%
same,Population Tubulin-Different-Phenotype (%),Fibroblast; [2],34% and 26%
same,Total Cell Count,Fibroblast; [2],240 and 203
same,Population Apoptotic (%),Fibroblast; [3],43% and 52%
same,Population Fragmented Nuclei (%),Fibroblast; [3],7% and 12%
same,Population Healthy Nuclei (%),Fibroblast; [3],72% and 68%
same,Population Hoechst High Intensity Objects (%),Fibroblast; [3],0%
same,Population Membrane Permeable-Phenotype (%),Fibroblast; [3],5%
same,Population Mitochondria Different-Phenotype (%),Fibroblast; [3],0% and 2%
same,Population Mitotic Cells (%),Fibroblast; [3],56% and 47%
same,Population Normal (%),Fibroblast; [3],100%
same,Population Pyknosed Nuclei (%),Fibroblast; [3],20% and 19%
same,Population Tubulin-Different-Phenotype (%),Fibroblast; [3],12% and 10%
same,Total Cell Count,Fibroblast; [3],193 and 174
same,Population Apoptotic (%),Fibroblast; [4],51% and 56%
same,Population Fragmented Nuclei (%),Fibroblast; [4],12% and 17%
same,Population Healthy Nuclei (%),Fibroblast; [4],74% and 67%
same,Population Hoechst High Intensity Objects (%),Fibroblast; [4],0%
same,Population Membrane Permeable-Phenotype (%),Fibroblast; [4],2%
same,Population Mitochondria Different-Phenotype (%),Fibroblast; [4],5% and 8%
same,Population Mitotic Cells (%),Fibroblast; [4],48% and 43%
same,Population Normal (%),Fibroblast; [4],100% and 99%
same,Population Pyknosed Nuclei (%),Fibroblast; [4],12% and 14%
same,Population Tubulin-Different-Phenotype (%),Fibroblast; [4],35% and 28%
same,Total Cell Count,Fibroblast; [4],232 and 216
same,Population Apoptotic (%),Fibroblast; [5],64% and 72%
same,Population Fragmented Nuclei (%),Fibroblast; [5],12% and 16%
same,Population Healthy Nuclei (%),Fibroblast; [5],75% and 68%
same,Population Hoechst High Intensity Objects (%),Fibroblast; [5],0%
same,Population Membrane Permeable-Phenotype (%),Fibroblast; [5],5% and 3%
same,Population Mitochondria Different-Phenotype (%),Fibroblast; [5],0%
same,Population Mitotic Cells (%),Fibroblast; [5],36% and 27%
same,Population Normal (%),Fibroblast; [5],100%
same,Population Pyknosed Nuclei (%),Fibroblast; [5],12% and 15%
same,Population Tubulin-Different-Phenotype (%),Fibroblast; [5],9% and 5%
same,Total Cell Count,Fibroblast; [5],200 and 186
same,Population Apoptotic (%),Fibroblast; [6],65% and 75%
same,Population Fragmented Nuclei (%),Fibroblast; [6],11% and 17%
same,Population Healthy Nuclei (%),Fibroblast; [6],76% and 65%
same,Population Hoechst High Intensity Objects (%),Fibroblast; [6],0%
same,Population Membrane Permeable-Phenotype (%),Fibroblast; [6],3% and 1%
same,Population Mitochondria Different-Phenotype (%),Fibroblast; [6],4% and 5%
same,Population Mitotic Cells (%),Fibroblast; [6],34% and 25%
same,Population Normal (%),Fibroblast; [6],100%
same,Population Pyknosed Nuclei (%),Fibroblast; [6],12% and 16%
same,Population Tubulin-Different-Phenotype (%),Fibroblast; [6],37% and 25%
same,Total Cell Count,Fibroblast; [6],213 and 212
same,Population Apoptotic (%),HEK-293T; [1],28% and 39%
same,Population Fragmented Nuclei (%),HEK-293T; [1],2% and 3%
same,Population Healthy Nuclei (%),HEK-293T; [1],86% and 84%
same,Population Hoechst High Intensity Objects (%),HEK-293T; [1],5%
same,Population Membrane Permeable-Phenotype (%),HEK-293T; [1],2% and 4%
same,Population Mitochondria Different-Phenotype (%),HEK-293T; [1],10% and 16%
same,Population Mitotic Cells (%),HEK-293T; [1],71% and 60%
same,Population Normal (%),HEK-293T; [1],94%
same,Population Pyknosed Nuclei (%),HEK-293T; [1],11% and 12%
same,Population Tubulin-Different-Phenotype (%),HEK-293T; [1],45% and 47%
same,Total Cell Count,HEK-293T; [1],870 and 527
same,Population Apoptotic (%),HEK-293T; [2],40% and 34%
same,Population Fragmented Nuclei (%),HEK-293T; [2],1%
same,Population Healthy Nuclei (%),HEK-293T; [2],86% and 81%
same,Population Hoechst High Intensity Objects (%),HEK-293T; [2],3% and 5%
same,Population Membrane Permeable-Phenotype (%),HEK-293T; [2],4% and 6%
same,Population Mitochondria Different-Phenotype (%),HEK-293T; [2],22% and 18%
same,Population Mitotic Cells (%),HEK-293T; [2],60% and 65%
same,Population Normal (%),HEK-293T; [2],96% and 94%
same,Population Pyknosed Nuclei (%),HEK-293T; [2],11% and 16%
same,Population Tubulin-Different-Phenotype (%),HEK-293T; [2],67% and 69%
same,Total Cell Count,HEK-293T; [2],702 and 579
same,Population Apoptotic (%),HEK-293T; [3],29% and 31%
same,Population Fragmented Nuclei (%),HEK-293T; [3],4%
same,Population Healthy Nuclei (%),HEK-293T; [3],87%
same,Population Hoechst High Intensity Objects (%),HEK-293T; [3],9% and 5%
same,Population Membrane Permeable-Phenotype (%),HEK-293T; [3],3%
same,Population Mitochondria Different-Phenotype (%),HEK-293T; [3],6% and 10%
same,Population Mitotic Cells (%),HEK-293T; [3],70% and 68%
same,Population Normal (%),HEK-293T; [3],90% and 94%
same,Population Pyknosed Nuclei (%),HEK-293T; [3],7% and 8%
same,Population Tubulin-Different-Phenotype (%),HEK-293T; [3],28% and 32%
same,Total Cell Count,HEK-293T; [3],1172 and 750
same,Population Apoptotic (%),HEK-293T; [4],29% and 34%
same,Population Fragmented Nuclei (%),HEK-293T; [4],3% and 4%
same,Population Healthy Nuclei (%),HEK-293T; [4],88% and 86%
same,Population Hoechst High Intensity Objects (%),HEK-293T; [4],4% and 5%
same,Population Membrane Permeable-Phenotype (%),HEK-293T; [4],3% and 4%
same,Population Mitochondria Different-Phenotype (%),HEK-293T; [4],12% and 9%
same,Population Mitotic Cells (%),HEK-293T; [4],70% and 65%
same,Population Normal (%),HEK-293T; [4],95% and 94%
same,Population Pyknosed Nuclei (%),HEK-293T; [4],8% and 9%
same,Population Tubulin-Different-Phenotype (%),HEK-293T; [4],48%
same,Total Cell Count,HEK-293T; [4],992 and 819
same,Population Apoptotic (%),HEK-293T; [5],17%
same,Population Fragmented Nuclei (%),HEK-293T; [5],13% and 7%
same,Population Healthy Nuclei (%),HEK-293T; [5],83% and 87%
same,Population Hoechst High Intensity Objects (%),HEK-293T; [5],9% and 8%
same,Population Membrane Permeable-Phenotype (%),HEK-293T; [5],3%
same,Population Mitochondria Different-Phenotype (%),HEK-293T; [5],0% and 1%
same,Population Mitotic Cells (%),HEK-293T; [5],82%
same,Population Normal (%),HEK-293T; [5],90% and 91%
same,Population Pyknosed Nuclei (%),HEK-293T; [5],2% and 4%
same,Population Tubulin-Different-Phenotype (%),HEK-293T; [5],12% and 15%
same,Total Cell Count,HEK-293T; [5],2950 and 1758
same,Population Apoptotic (%),HEK-293T; [6],17% and 42%
same,Population Fragmented Nuclei (%),HEK-293T; [6],10% and 8%
same,Population Healthy Nuclei (%),HEK-293T; [6],85% and 87%
same,Population Hoechst High Intensity Objects (%),HEK-293T; [6],8% and 9%
same,Population Membrane Permeable-Phenotype (%),HEK-293T; [6],4%
same,Population Mitochondria Different-Phenotype (%),HEK-293T; [6],3%
same,Population Mitotic Cells (%),HEK-293T; [6],82% and 58%
same,Population Normal (%),HEK-293T; [6],91% and 90%
same,Population Pyknosed Nuclei (%),HEK-293T; [6],3% and 4%
same,Population Tubulin-Different-Phenotype (%),HEK-293T; [6],31% and 34%
same,Total Cell Count,HEK-293T; [6],1910 and 1370
same,Population Apoptotic (%),U2OS; [1],100% and 55%
same,Population Healthy Nuclei (%),U2OS; [1],57% and 86%
same,Population Hoechst High Intensity Objects (%),U2OS; [1],0%
same,Population Membrane Permeable-Phenotype (%),U2OS; [1],8% and 3%
same,Population Mitochondria Different-Phenotype (%),U2OS; [1],8% and 0%
same,Population Normal (%),U2OS; [1],100%
same,Population Pyknosed Nuclei (%),U2OS; [1],7% and 10%
same,Population Tubulin-Different-Phenotype (%),U2OS; [1],66% and 71%
same,Population Fragmented Nuclei (%),U2OS; [2],3% and 12%
same,Population Healthy Nuclei (%),U2OS; [2],81% and 77%
same,Population Hoechst High Intensity Objects (%),U2OS; [2],0%
same,Population Mitochondria Different-Phenotype (%),U2OS; [2],0%
same,Population Mitotic Cells (%),U2OS; [2],43% and 100%
same,Population Normal (%),U2OS; [2],100%
same,Population Pyknosed Nuclei (%),U2OS; [2],14% and 9%
same,Population Tubulin-Different-Phenotype (%),U2OS; [2],55% and 33%
same,Population Apoptotic (%),U2OS; [3],66% and 69%
same,Population Healthy Nuclei (%),U2OS; [3],64% and 88%
same,Population Hoechst High Intensity Objects (%),U2OS; [3],0%
same,Population Mitochondria Different-Phenotype (%),U2OS; [3],12% and 0%
same,Population Mitotic Cells (%),U2OS; [3],33% and 30%
same,Population Normal (%),U2OS; [3],100% and 99%
same,Population Pyknosed Nuclei (%),U2OS; [3],16% and 9%
same,Population Tubulin-Different-Phenotype (%),U2OS; [3],79% and 73%
same,Population Apoptotic (%),U2OS; [4],33% and 62%
same,Population Fragmented Nuclei (%),U2OS; [4],0% and 4%
same,Population Healthy Nuclei (%),U2OS; [4],90% and 82%
same,Population Hoechst High Intensity Objects (%),U2OS; [4],0%
same,Population Membrane Permeable-Phenotype (%),U2OS; [4],10% and 2%
same,Population Mitochondria Different-Phenotype (%),U2OS; [4],10% and 3%
same,Population Mitotic Cells (%),U2OS; [4],66% and 37%
same,Population Normal (%),U2OS; [4],100% and 99%
same,Population Pyknosed Nuclei (%),U2OS; [4],9% and 12%
same,Population Tubulin-Different-Phenotype (%),U2OS; [4],58% and 59%
same,Population Apoptotic (%),U2OS; [5],75% and 58%
same,Population Healthy Nuclei (%),U2OS; [5],75% and 89%
same,Population Hoechst High Intensity Objects (%),U2OS; [5],0%
same,Population Membrane Permeable-Phenotype (%),U2OS; [5],6% and 0%
same,Population Mitochondria Different-Phenotype (%),U2OS; [5],3% and 0%
same,Population Mitotic Cells (%),U2OS; [5],25% and 41%
same,Population Normal (%),U2OS; [5],100% and 99%
same,Population Pyknosed Nuclei (%),U2OS; [5],9% and 7%
same,Population Tubulin-Different-Phenotype (%),U2OS; [5],83% and 85%
same,Population Apoptotic (%),U2OS; [6],83% and 75%
same,Population Fragmented Nuclei (%),U2OS; [6],5% and 3%
same,Population Healthy Nuclei (%),U2OS; [6],84% and 87%
same,Population Hoechst High Intensity Objects (%),U2OS; [6],0%
same,Population Membrane Permeable-Phenotype (%),U2OS; [6],2%
same,Population Mitochondria Different-Phenotype (%),U2OS; [6],8% and 1%
same,Population Mitotic Cells (%),U2OS; [6],16% and 24%
same,Population Normal (%),U2OS; [6],100%
same,Population Pyknosed Nuclei (%),U2OS; [6],10% and 8%
same,Population Tubulin-Different-Phenotype (%),U2OS; [6],69% and 66%
